Drawing on ChEMBL document CHEMBL1124025, “(Acyloxy)alkyl carbamates as novel bioreversible prodrugs for amines: increased permeation through biological membranes” (J Med Chem, 1988), this text covers half-life and Diffusion for 8 compounds.

Data set [1] can be described thus: Hydrolysis half-life at 37 degree C in dog plasma. Type of data set: ADME, Canis lupus familiaris. The gist of the method:
(§1)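 0.1–0.2 mg prodrug in a small drop of DMSO, mixed with 1 mL plasma held at 37 °C in a thermostated water bath. Samples drawn at intervals and injected directly onto HPLC to follow loss of prodrug and/or appearance of the parent amine; concentrations by external standard from peak areas. Half-life derived from the time course.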

A further data set is filed under the species Rattus norvegicus. As to the kind of experiment: Percent diffusion through fuzzy rat skin after 48 h of incubation. Type of data set: ADME. As to conditions: in vitro. The gist of the method: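 Whole ventral and dorsal skin from 8-week fuzzy rats (about 250 g) mounted in diffusion cells. Receptor was pH 7.0 phosphate-buffered 0.15 M NaCl with 22 ppm gentamicin. Ethanolic test solution spread on the skin surface. Cells occluded at 32 °C, stirred at 150 rpm, and 0.2 mL sampled with buffer replacement over 48 h. HPLC/UV quantitation; run in triplicate.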

A short description of data set [2]: Hydrolysis half-life at 37 degree C in rat plasma. The data set is classed as ADME. The gist of the method: as §1
A short description of data set [3]: Hydrolysis half-life at 37 degree C in phosphate buffer at pH 7.4. Type of data set: ADME. The gist of the method: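 Done as for the plasma runs but in pH 7.4 Sorensen's buffer at 37 °C. 0.1–0.2 mg prodrug added from a small DMSO drop, sampled at time points, and analysed by direct-injection HPLC for prodrug loss and/or parent amine formation. External-standard quantitation.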

The structures appear in SMILES notation.

The term half-life denotes the time in which the quantity being followed falls by half. A high value points to slow loss.

On to `CC(=O)OCOC(=O)N(CC(O)COc1nsnc1N1CCOCC1)C(C)(C)C` (stereo not drawn), for which the half-life stood at 9.7 min in data set [1], 3 min in data set [2] and 23.5 h in data set [3]. Moreover, the Diffusion in the data set listed under Rattus norvegicus is 0.53%.
`CC(=O)OC(C)OC(=O)N(CC(O)COc1cccc2ccccc12)C(C)C` (stereo not drawn) displayed a Diffusion in the data set listed under Rattus norvegicus of 0.45%. The half-life in data set [2] is 3 min; in data set [3], 44.5 h.
In the data set listed under Rattus norvegicus, `CC(=O)OC(C)OC(=O)N(CC(O)COc1ccc(CC(N)=O)cc1)C(C)C` (stereo not drawn) returned a Diffusion of 0.49%.
On to `CC(=O)OC(C)OC(=O)N(CC(O)COc1cccc2[nH]ccc12)C(C)C` (stereo not drawn), for which the Diffusion in the data set listed under Rattus norvegicus was determined as 0.35%.
Still for that read-out and setting: then `CC(C)NCC(O)COc1ccc(CC(N)=O)cc1` (stereo not drawn) [ATENOLOL], with 0.13%.
Still for that read-out and setting: the figure for `CC(C)NCC(O)COc1cccc2[nH]ccc12` (stereo not drawn) [PINDOLOL] is 0.03%; for `CC(C)NCC(O)COc1cccc2ccccc12` (stereo not drawn) [PROPRANOLOL] it is 2.4%.
Regarding `CC(C)(C)NC[C@H](O)COc1nsnc1N1CCOCC1` [TIMOLOL], the Diffusion in the data set filed under Rattus norvegicus is 18.14%.
